# In ChEMBL document CHEMBL1123488, “Agents for the treatment of brain edema. 2. [(2,3,9,9a-Tetrahydro-3-oxo-9a-substituted-1H-fluoren-7-yl)oxy]+ ++alkanoi c acids and some of their analogues” (J Med Chem, 1986):
# Key:
# [1] = % distribution in octanol versus pH7.4 buffer; format: physicochemical; conditions: pH 7.4
# Felis catus = species on record: Felis catus; assay: In vitro concentration required for 50% inhibition of swelling of cat cerebrocortical slices; format: functional; conditions: read-out: I50
# Method in brief: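 Cat cortical slices were weighed and incubated 60 min at 22 °C in 27 mM K+ medium, with HCO3- added for the last 40 min and inhibitor present throughout. Swelling = (final − initial wet weight)/initial wet weight × 100. The HCO3−-dependent increment was taken as the target. I50 is the molarity giving 50% inhibition, read from the concentration–response curve.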
# [2] = Dissociation constant (pKa) (determined in 30% EtOH); format: physicochemical
SMILES,Distribution [1] [%],IC50 (Felis catus; Felis catus) [nM],pKa [2],IC50 (Felis catus) [nM]
CCC12CCC(=O)C=C1c1c(cc(OCC(=O)OCCN3CCOCC3)c(Cl)c1Cl)C2 (configuration not stated),98.6,> 10,5.08,
CCCC12CCC(=O)C=C1c1c(cc(OCC(=O)NCCN(C)C)c(Cl)c1Cl)C2 (configuration not stated),99.7,> 1000,7.7,
CCCC12CC(=O)C=C1c1c(cc(OCC(=O)O)c(Cl)c1Cl)C2 (configuration not stated),88,100,3.84,
CCC12CCC(=O)C=C1c1c(cc(OCc3nn[nH]n3)c(Cl)c1Cl)C2 (configuration not stated),95,> 100,3.72,
CCCC12CCC(=O)C=C1c1c(cc(OCC(=O)NN(C)C)c(Cl)c1Cl)C2 (configuration not stated),99.7,> 100,3.9,
CC(C)C12CCC(=O)C=C1c1c(cc(OCC(=O)O)c(Cl)c1Cl)C2 (configuration not stated),89,> 100,3.83,
C=CC12CCC(=O)C=C1c1c(cc(OCC(=O)O)c(Cl)c1Cl)C2 (configuration not stated),70,> 10,3.5,
CCC12CCC(=O)C=C1c1c(cc(OCC(=O)OCc3cccnc3)c(Cl)c1Cl)C2 (configuration not stated),> 99.9,0.1,3.32,
CCC12CCC(=O)C=C1c1c(cc(OCC(=O)OCC(C)=O)c(Cl)c1Cl)C2 (configuration not stated),> 99.9,1,,
CCCC12CCC(=O)C=C1c1c(cc(OCC(=O)O)c(C)c1C)C2 (configuration not stated),49,100,4.3,
CCC12C=CC(=O)C=C1c1c(cc(OCC(=O)O)c(Cl)c1Cl)C2 (configuration not stated),79,> 10,3.7,
CCCC12CCC(=O)C=C1c1ccc(OCC(=O)O)cc1C2 (configuration not stated),49,50,4.05,
CCCC12CCC(=O)C=C1c1c(cc(OCCCC(=O)O)c(Cl)c1Cl)C2 (configuration not stated),99.8,3,3.7,
CCCC12CCC(=O)C(C)=C1c1c(cc(OCC(=O)O)c(Cl)c1Cl)C2 (configuration not stated),98,> 100,3.5,
CCCCC12CCC(=O)C=C1c1c(cc(OCC(=O)O)c(Cl)c1Cl)C2 (configuration not stated),98,> 10,3.5,
CCC12CCC(=O)C=C1c1c(cc(OCC(=O)OCC3COC(C)(C)O3)c(Cl)c1Cl)C2 (configuration not stated),99.9,> 10,,
O=C(O)COc1cc2c(c(Cl)c1Cl)C1=CC(=O)CCC1(C1CCCC1)C2 (configuration not stated),97,1,3.83,
CCCC12CCC(=O)C=C1c1c(cc(OCC(=O)OC)c(Cl)c1Cl)C2 (configuration not stated),> 99.9,0.002,,
CCC12CCC(=O)C=C1c1c(cc(OCC(=O)OCC3CCC(CO)O3)c(Cl)c1Cl)C2 (configuration not stated),99.7,1000,,
CCC12CCC(=O)C=C1c1c(cc(OCC(=O)OCCCO)c(Cl)c1Cl)C2 (configuration not stated),99.3,0.7,,

SMILES,Distribution [1] [%],IC50 (Felis catus; Felis catus) [nM],pKa [2],IC50 (Felis catus) [nM]
CCC12CCC(=O)C=C1c1c(cc(OCCCC(=O)O)c(Cl)c1Cl)C2 (configuration not stated),99.2,> 10000,3.7,
CCCC12CCC(=O)C=C1c1c(cc(SCC(=O)O)c(Cl)c1Cl)C2 (configuration not stated),99,> 1000,4.7,
CCC12CCC(=O)C=C1c1c(cc(OCC(=O)OC)c(Cl)c1Cl)C2 (configuration not stated),99.5,20,,
CC12CCC(=O)C=C1c1c(cc(OCC(=O)O)c(Cl)c1Cl)C2 (configuration not stated),62,10,3.75,
CCCC12CCC(C(C)=O)=C1c1c(cc(OCC(=O)O)c(Cl)c1Cl)C2 (configuration not stated),95,100,4.1,
"CCC12CCC(=O)C=C1c1c(cc(OCC(=O)O)c(Cl)c1Cl)C2 (single isomer, unassigned; (+))",,,,10
"CCOC(=O)COc1cc2c(c(Cl)c1Cl)C1=CC(=O)CCC1(CC)C2 (single isomer, unassigned; (+))",> 99.9,,,0.1
"CCCC12CCC(=O)C=C1c1c(cc(O)c(Cl)c1Cl)C2 (single isomer, unassigned; (+))",11,> 10000,6.18,
"CCCC12CCC(=O)C=C1c1c(cc(OCC(=O)OC(CC)(CC)C(=O)O)c(Cl)c1Cl)C2 (single isomer, unassigned; (+))",> 99.9,0.04,3.4,
"CCCC12CCC(=O)C=C1c1c(cc(OCC(=O)OC(C)(C)C(=O)O)c(Cl)c1Cl)C2 (single isomer, unassigned; (+))",98,0.004,3.8,
"CCCC12CCC(=O)C=C1c1c(cc(OCC(=O)O)c(Cl)c1Cl)C2 (single isomer, unassigned; (-))",,,,10000
"CCOC(=O)COc1cc2c(c(Cl)c1Cl)C1=CC(=O)CCC1(CC)C2 (single isomer, unassigned; (-))",,,,> 10000
CCC12CCC(=O)C=C1c1c(cc(OCC(=O)O)c(Cl)c1Cl)C2 (stereo in doubt; 5b),,,,30
CCCC12CCC(=O)C=C1c1c(cc(OCC(=O)O)c(Cl)c1Cl)C2 (stereo in doubt; 5c),93,,3.6,0.04
CCOC(=O)COc1cc2c(c(Cl)c1Cl)C1=CC(=O)CCC1(CC)C2 (stereo in doubt; 16b-1),> 99.8,,,0.2
CCC12CCC(=O)C=C1c1c(cc(OCC(=O)OCC(=O)O)c(Cl)c1Cl)C2 (stereo in doubt; 16b-8),91,6,3.8,
CCC12CCC(=O)C=C1c1c(cc(OCC(=O)OC(C)(C)C(=O)O)c(Cl)c1Cl)C2 (stereo in doubt; 16b-9),95,1,3.8,
CCC12CCC(=O)C=C1c1c(cc(OCC(=O)OCC(=O)O)c(Cl)c1Cl)C2 (stereo in doubt; (+)-16b-8),83,,,3
CCC12CCC(=O)C=C1c1c(cc(OCC(=O)OC(C)(C)C(=O)O)c(Cl)c1Cl)C2 (stereo in doubt; (+)-16b-9),96,,,0.5
CCC12CCC(=O)C=C1c1c(cc(OCC(=O)O)c(Cl)c1Cl)C2 (stereo in doubt; (-)-5b),81,,3.6,30000
